# Compound activity (PubChem BioAssay)
# This is a sample that favours compounds with a hit; in the whole collection about 2.1% have one here.
# Dynein transport – inhibitors of GR-EGFP nuclear translocation, primary screen, dynein cargo transport inhibitor project, imaging, high-content, 3617.4 mouse cells; test concentration mostly 20 µM; stimulated with dexamethasone, 1 µM; stronger effect = lower value; z-score, hits read low; AID 1381, 2008; actives 0.47% (n = 220,000);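 active = plate z-score of nuclear minus cytoplasmic receptor signal below a set negative limit, without overly bright fluorescence or cell loss, cut at about -3.5 in these data, passing the limit was not always enough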;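 note: z-score of nuclear minus cytoplasmic ring GR-EGFP intensity difference per well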
#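 Schedule: 48 h induction, then 1 h compound, then 30 min agonist, 37 °C. Buffer or medium: tetracycline-free induction medium containing charcoal-stripped FBS. Reagent: 1.0 µM final dexamethasone stimulus. Evaluation: nuclear versus cytoplasmic GR-EGFP signal, averaged per well. Signal: high-content fluorescence imaging after fixation.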
# Hsp70 activator – Hsp70 transcriptional activators, primary screen, cell-based, HeLa, Hsp70 promoter luciferase, luminescence, 10 µM. HeLa Hsp70 promoter luciferase reporter; scaled: vehicle 0, proteasome-inhibitor control 100%. actives 0.04% (n = 200,000). AID 1203, 2008. activation, % at 10 µM;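 active = activation above the mean across all tested compounds plus 3 SD, cutoff set per campaign, cut at about 5.5% in these data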;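 note: 100% = MG132 at 30 µM as the positive control and 0% = DMSO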
# bCat nuc transl – modulators of beta-catenin nuclear translocation, primary screen, imaging, HeLa cells, immunofluorescence, high-content; nuclear translocation activity, % at 5 µM; AID 1665, 2009; actives 0.3% (n = 190,000);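 active = nuclear translocation activity above 50% at 5 µM, with a well cell count of 50 or more; inconclusive = wells under 50 cells across six images, flagged as toxic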;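 note: per-cell ratio of nuclear to cytoplasmic median beta-catenin stain intensity; plate controls were DMSO negative control for no effect and GSK-3 inhibitor IX positive control for full effect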
#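 Read-out: Nuclear/cytoplasmic beta-catenin signal ratio, % activation | Assay system: Human HeLa cell line | Times: 24 h compound exposure at 37°C, 5% CO2 | Signal: Fluorescence imaging of beta-catenin antibody stain plus DAPI | Dosing: 5 µM primary, 0.02–20 µM confirmation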
# MT stabilize HCS – microtubule stabilizers in HeLa cells, primary screen, imaging, high-content imaging. HeLa tubulin immunostaining HCS, 24 h; share of cells brighter than vehicle mean+2SD. % tubulin-high responders, % at 10 µM. actives 0.83% (n = 200,000);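 active = plate Z-score above 3 for both tubulin-high and condensed-nucleus cell shares, with cell loss under 80%, at 10 µM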;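 note: anti alpha tubulin signal scored within the nucleus-defined area of each cell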
# Autophagy HCS – autophagy modulators in MEF cells, primary screen, imaging, high-content, MEF GFP-LC3. MEF GFP-LC3 puncta imaging; test concentration mostly 10 µM. calls only at 10 µM (by protocol). actives 0.98% (n = 190,000);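 active = percentage of spot-positive cells more than 3 SD above its plate mean, without a fluorescence outlier flag or 80% toxicity; inconclusive = no clear call, values can overlap the other calls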;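 note: spot-positive cell cutoff set from DMSO-treated cells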
# Dynein inh conf – dynein cargo transport inhibitors, GR-EGFP translocation, confirmation, imaging, high-content imaging, GR-EGFP cells; shares compounds with Dynein transport; 3617.4 GR-EGFP nuclear translocation imaging, dexamethasone-induced; calls only at 20 µM; actives 69% (n = 1,000); AID 463116, 2010;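 active = inhibition of receptor movement into the nucleus at or above a set limit in both runs, with normal cell brightness and cell count; inconclusive = limit reached in only one run, brightness and count normal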;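 note: dexamethasone at 1 µM final in well for 30 min; nuclear minus cytoplasmic GR-EGFP mean intensity difference in channel 2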
# The depositor's hits bear a star; i = inactive; ? = inconclusive; . = not tested or not shown; + = active, no number.
SMILES,Dynein transport,Hsp70 activator,bCat nuc transl,MT stabilize HCS,Autophagy HCS,Dynein inh conf
O=C(CN(c1cccc(C(F)(F)F)c1)S(=O)(=O)c1ccc(Cl)c([N+](=O)[O-])c1)NCc1ccccc1Cl,-3.69*,-0.4,-0.4,2.7,i,i
COC(=O)c1ccccc1NC(=O)c1cc([N+](=O)[O-])nn1Cc1ccccc1,-0.204,-0.3,-1.6,8.2,i,.
Cc1nnsc1-c1c(C(=O)N2CCOCC2)c(C)nn1-c1ccc(Cl)cc1,0.256,.,0.2,.,.,.
O=C(/C=C/c1cccc([N+](=O)[O-])c1)NC(=S)Nc1ccccc1C(=O)O,-3.51*,0.1,-1.3,2.5,i,+
CCCCN1C(=O)/C(=C/C=C2\N(C)c3ccccc3C2(C)C)SC1=S,-5.05,-0.2,12.8,10.6,+,i
O=[N+]([O-])c1ccc(/C=N/Nc2nc(N3CCCC3)nc(N3CCCC3)n2)o1,0.0582,-0.2,-14.8,1.2,i,.
CC1=NN(c2ccccc2)C(=O)/C1=C\c1sccc1C,0.331,.,-1.6,.,.,.
O=C1COc2ccc(C(=O)CCl)cc2N1,-4.02*,.,0.6,.,.,+
C=C1C(=O)C=C2CN(C(=O)c3ccccc3)[C@@](Cc3ccc(F)cc3)(C(=O)OC)[C@@H]12,-4.96*,0.6,0.2,26.6,i,+
N#CCCn1cc(C(=O)Nc2ccccc2Br)c(-c2cc3ccccc3o2)n1,-0.388,-0.5,-0.6,3.6,i,.
CCCCCCCn1c(NC(=O)CC)nc2ccccc21,-0.268,.,1.5,.,.,.
COc1cc(/C=C/[N+](=O)[O-])ccc1OCc1cccc(C(=O)O)c1,-3.65*,-0.6,-0.2,1.3,i,+
O=C(NC(=S)Nc1ccc(-c2ccc(CO)o2)cc1)c1cccs1,-6.62*,0.5,-2.5,2.0,i,i
O=[N+]([O-])c1ccc(Oc2ccc(F)cc2)c2ccncc12,0.519,0.0,-3.5,2.1,i,.
O=C(/C=C/c1cccs1)Nc1nncs1,2.37,.,1.3,.,.,.
CCCCn1c(SCC(=O)NC2CC(C)(C)NC(C)(C)C2)nc2cc(S(N)(=O)=O)ccc21,-0.811,.,0.2,.,.,.
N#C/C(=C\c1ccccc1)C(=O)N(c1ccccn1)C1CCCCC1,-3.93*,-0.3,-2.1,2.3,i,i
O=C(NCc1cccnc1)/C(=C\c1ccc(-c2cccc(Cl)c2)o1)S(=O)(=O)c1ccccc1,-4.3*,1.3,16.8,51.6*,i,+
COc1ccc(OC)c(-c2cc(-c3cccnc3)nc(N)c2C#N)c1,1.12,.,0.6,.,.,.
CC1=NN(c2ccccc2)C(=O)/C1=C/C=C/c1ccccc1,-5.8*,-0.3,-0.1,2.8,i,+
Cc1nnc(NC(=O)c2sc3nc(-c4cccs4)cc(C(F)(F)F)c3c2N)s1,-6.12,-0.1,3.0,4.7,+,i
CC(=O)N1CCC(c2c[nH]c3ccccc23)CC1,-1.03,.,-2.5,.,.,.
CSc1nnc(C)c(/C=C/Nc2ccc(C)cc2)n1,-8.27,-0.6,2.9,2.4,i,+
O=C1/C(=C/c2ccsc2)N2CCC1CC2,-0.211,.,-0.1,.,.,.
O=C(CCl)Nc1cc(SCC(O)CO)cc([N+](=O)[O-])c1 (stereo not drawn),-5.93*,-0.7,11.0,92.9,+,+
SMILES,Dynein transport,Hsp70 activator,bCat nuc transl,MT stabilize HCS,Autophagy HCS,Dynein inh conf
Cc1nc([N+](=O)[O-])c(Br)n1CC(=O)c1ccc2ccccc2c1,-4.31*,-0.5,.,3.5,i,+
COc1ccccc1NS(=O)(=O)c1cc(NC(=O)CCC(=O)c2cccs2)ccc1Cl,-0.281,-0.3,0.5,2.4,i,.
Cc1ccc(NC(=O)Nc2ccno2)cc1,-0.166,.,-2.1,.,.,.
CC(C)CC(=O)NCCCCc1ccccc1,0.58,-0.3,-2.5,1.5,i,.
COc1ccccc1NC(=O)c1ccc(NC(=O)Cc2n[nH]c(=O)c3ccccc23)cc1,1.02,.,3.4,.,.,.
S=c1sc2c(Cl)ncnc2n1-c1ccccc1,-4.03*,-0.3,.,1.7,i,+
CNC(=O)c1nnsc1S(=O)c1ccc(Cl)cc1 (stereo not drawn),-4.99*,-0.1,-2.0,3.6,i,+
O=S1(=O)C=CC(c2ccccc2)C1 (stereo not drawn),-0.1,.,-1.3,.,.,.
COc1ccc(CN(CCC(c2ccccc2)c2ccc(OC(C)C)cc2)C(=O)CCl)cc1OC (stereo not drawn),-6.9*,-0.2,0.3,10.9,i,+
O=C1C(Cl)=C(NS(=O)(=O)c2ccc([N+](=O)[O-])cc2)C(=O)c2ccccc21,-3.88*,.,0.1,.,.,+
COc1ccc(-c2nnc(Sc3nc4ccccc4o3)c3ccccc23)cc1,-4.18*,1.1,-2.5,8.7,i,+
O=C(NC(=S)Nc1cccc(O)c1)c1ccco1,0.273,.,-0.4,.,.,.
O=[N+]([O-])c1ccc(-c2ccc(/C=N/Nc3nc(N4CCCCC4)nc(N4CCCCC4)n3)o2)cc1,-7.32,-0.3,-2.1,4.9,+,i
CCN(CC)c1ccc(N=Cc2ccccc2[N+](=O)[O-])cc1,0.347,-0.2,.,3.3,i,.
S=c1[nH]nc(C2CCCCC2)o1,1.18,-0.2,-1.1,1.6,i,.
CC(=O)N1N=C(c2ccco2)CC1c1cccs1 (stereo not drawn),-0.231,-0.4,-5.2,4.0,i,.
Cc1sc2ncn(/N=C/c3ccco3)c(=O)c2c1C,1.71,.,0.2,.,.,.
CCOC(=O)C=C(C(=O)OCC)C(=O)OCC,-4.25*,0.2,0.6,4.6,i,+
C/C(CCc1oc2c(Br)cc(Br)cc2c1-c1ccc(C)o1)=N\O,-4.06*,-0.4,0.7,2.8,i,i
CCc1cccc(C)c1NC(=O)CN(C)Cc1ccc(Br)cc1,-0.483,0.1,2.9,2.9,i,.
COc1ccc(C(C)=O)cc1COC(=O)c1cnc(Cl)c(Cl)c1,-0.758,0.1,2.3,2.1,i,.
O=C1C2C3C=CC(CO)(O3)C2C(=O)N1c1ccc(-c2ccccc2)cc1 (stereo not drawn),-4.44*,-0.1,-1.9,1.9,i,+
C/C=C/C=N/NC(=O)CN(c1ccc(Br)cc1)S(=O)(=O)c1ccccc1,-0.564,-0.2,-2.9,2.4,i,.
